An excerpt weighted towards active compounds, which were near 2.4% of everything screened.
PAD4 FP inh – PAD4 (human) enzyme inhibition. Q9UM07. recombinant PAD4, RCA probe fluorescence polarization. inhibition, % at 6.36 µM. 0.41% of 330,000 active;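 active = percent inhibition above a cutoff equal to the mean of all tested compounds plus 3 SD, cut at about 15% in these data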
TDP2 inh – blocks human TDP2 phosphodiesterase activity; O95551; recombinant TDP2, T5PNP hydrolysis, p-nitrophenol absorbance 415 nm; inhibition, % at 12.8 µM; 0.34% of 370,000 active; AID 720702;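 active = inhibition above the mean of all tested compounds plus 3 SD, set per campaign, cut at about 25% in these data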
Target sequence (O95551 whole entry, looked up): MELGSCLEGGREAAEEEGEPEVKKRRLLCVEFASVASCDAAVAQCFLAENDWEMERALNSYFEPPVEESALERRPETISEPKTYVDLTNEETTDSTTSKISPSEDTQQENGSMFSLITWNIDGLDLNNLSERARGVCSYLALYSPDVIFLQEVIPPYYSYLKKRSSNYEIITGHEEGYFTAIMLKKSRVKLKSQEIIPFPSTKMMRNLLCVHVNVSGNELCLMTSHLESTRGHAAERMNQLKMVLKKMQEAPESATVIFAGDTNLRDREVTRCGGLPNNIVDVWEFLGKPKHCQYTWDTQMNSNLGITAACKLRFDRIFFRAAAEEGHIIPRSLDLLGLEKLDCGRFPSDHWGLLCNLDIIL
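Incubation: 2 h at 37 °C; Test system: recombinant human TDP2; Quantity: enzyme 120 nM; Read-out basis: percent inhibition; Medium: 50 mM Tris-HCl pH 7.5 with Mg2+, KCl, DTT, BSA; Repeats: single replicate; Compound: 12.8 µM single point, 1% DMSO; Signal: epi absorbance; Reagent: 5 mM T5PNP chromogenic substrate; Benchmarks: no-enzyme high, DMSO-plus-enzyme low.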
TCR-CD3 inh – blocks the human TCR-CD3 interaction. TAMRA-labeled TCR probe fluorescence, biochemical. inhibition, % at 9.4 µM. 0.37% of 360,000 active. AID 651800; in the data active = inhibition above about 19%;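 note: recombinant mutant TCR 2C K166C tagged with TAMRA read by polarization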
Apaf-1 inh – inhibitors of human Apaf-1 apoptosome | 0.71% of 330,000 active | reconstituted apoptosome caspase-3 activity, DEVD-Rh110 fluorescence | O14727 | inhibition, % at 20 µM; active = inhibition of at least 40% at 20 µM
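System: Apoptosome proteins | Medium: Hepes pH 7.5 with detergent and BSA | Also added: Cytochrome c trigger plus (Z-DEVD)2-Rh110 caspase-3 substrate | Incubation: 30 min compound preincubation, 50 min activation, room temperature | Detection: Rhodamine 110 fluorescence at Ex 480/Em 540 nm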
SIAE primary – inhibitors of human sialic acid acetylesterase SIAE; Q9HAT2; SIAE FP-Rh probe binding, fluorescence polarization; inhibition, % at 9.66 µM; 0.69% of 370,000 active; AID 1053197;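 active = inhibition above a cutoff: mean of compounds within the control limits plus 3 SD of those, cut at about 17% in these data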
GSTO1 counter – blocks human GSTO1 in RBBP9 counter-screen. 1.1% of 300,000 active. inhibition, % at 5.96 µM. P78417. recombinant GSTO1, activity-based probe fluorescence polarization;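 active = inhibition above the campaign mean inhibition plus 3 SD, cut at about 35% in these data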
Target sequence (P78417 whole entry, looked up): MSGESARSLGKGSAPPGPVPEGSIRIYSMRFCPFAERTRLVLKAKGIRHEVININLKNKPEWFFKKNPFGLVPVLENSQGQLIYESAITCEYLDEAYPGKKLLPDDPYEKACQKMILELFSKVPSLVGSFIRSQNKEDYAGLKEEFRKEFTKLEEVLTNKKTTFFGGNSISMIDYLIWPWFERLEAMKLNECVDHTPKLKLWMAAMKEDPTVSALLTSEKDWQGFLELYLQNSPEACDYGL
SIAE confirm – human SIAE inhibition, confirmation; 13% of 2,300 active; inhibition, % at 9.66 µM; SIAE FP-Rh activity-based probe, fluorescence polarization; shares compounds with SIAE primary; AID 1117263;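 active = mean inhibition of the replicates above the hit cutoff set in the primary screen, cut at about 17% in these data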;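 note: inhibitors lower polarization as more probe stays unbound to SIAE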
Large screens that a line does not name were inactive (follow-up assays come after a bar, where shown).

Cc1cccnc1NC(=O)C(C)Oc1ccccc1 (stereo not given)	none
CSc1cccc(NC(=S)N(CCN(C)C)C(C)c2ccncc2)c1 (stereo not given)	SIAE primary 23 | SIAE confirm inactive
CN(C)c1ccc(C2NC(=O)c3ccccc3N2)cc1 (stereo not given)	none
O=C(c1ccc(S(=O)(=O)NCC2CCCO2)cc1)N1CCc2ccccc21 (stereo not given)	SIAE primary 22 | SIAE confirm inactive
CCC(=O)c1c(CC)c2n3c1CC[C@H]3CCC2	SIAE primary 17 | SIAE confirm inactive
NS(=O)(=O)c1cccc(C(=O)NC2CCSc3ccccc32)c1 (stereo not given)	none
CC(=O)N1CCc2cc(C(=O)CN3CCCCC3)ccc21	SIAE primary 44 | SIAE confirm inactive
Cc1nc(C)n(C(C)CNC(=O)c2ccco2)n1 (stereo not given)	none (no result: PAD4 FP inh, GSTO1 counter)
COc1nsnc1NS(=O)(=O)c1ccc(NC(=S)NC(=O)c2ccncc2)cc1	none
CCN(CC)c1ncc(C)c(=O)[nH]1	none
CC1(C)CC(=O)C2=C(C1)N(Cc1ccccc1)C(=O)C2(O)C(F)(F)F (stereo not given)	none
Cc1ccc(N2C(=O)[C@@H]3[C@H](C2=O)C2c4ccccc4C=CN2[C@@H]3C(=O)c2ccco2)cc1 (stereo not given in full)	none (no result: PAD4 FP inh, Apaf-1 inh, GSTO1 counter)
O=C(NCc1ccco1)c1c(F)c(F)c(F)c(C(=O)NCc2ccco2)c1F	none
O=S(=O)(c1ccccc1Cl)N1CCC(O)(c2cccnc2)CC1	SIAE primary 20 | SIAE confirm inactive
O=C(Nc1cccc(-c2csc(Nc3ccc(Cl)cc3)n2)c1)c1cc([N+](=O)[O-])cc(C(F)(F)F)c1	SIAE primary 29 | SIAE confirm inactive
O=C(Nc1ccccc1N1CCOCC1)c1cc(-c2ccncc2)nc2ccccc12	SIAE primary 22 | SIAE confirm inactive
CS(=O)(=O)c1ccc(Cl)c(NC(=O)c2cccc(N3C(=O)CCC3=O)c2)c1	SIAE primary 19 | SIAE confirm inactive
CC(C)(C(=O)c1ccccc1)/[N+]([O-])=C/c1ccccc1F	none
CN(Cc1cnn(-c2ccc(F)cc2)c1)C(=O)[C@H]1O[C@@H](n2cnc3c(N)ncnc32)[C@H](O)[C@@H]1O	SIAE primary 41 (no result: PAD4 FP inh, Apaf-1 inh, GSTO1 counter) | SIAE confirm 45
CC(=NO)C1CCC2C3CCC4=CC(=NO)CCC4(C)C3C(O)CC12C (stereo not given)	none (no result: PAD4 FP inh, Apaf-1 inh, GSTO1 counter)
O=C(O)CSc1nnc(NC(=O)c2ccc3c(c2)OCO3)s1	none
COc1cccc(-c2cc(CNC(=O)[C@H]3O[C@@H](n4ccc(N)nc4=O)[C@H](O)[C@@H]3O)no2)c1	none (no result: PAD4 FP inh, Apaf-1 inh, GSTO1 counter)
COc1ccc(C(=O)C[n+]2ccccc2/C=N/O)cc1	SIAE primary 18 | SIAE confirm inactive
COC(=O)CSc1nnc(NC(=O)c2ccc3c(c2)OCO3)s1	SIAE primary 19 | SIAE confirm inactive
CCC(CC)C(=O)NCCCCc1ccccc1	SIAE primary 20 | SIAE confirm inactive
CCOC(=O)CN1CC23C=CC(O2)C(C(=O)Nc2cc(OC)ccc2OC)C3C1=O (stereo not given)	SIAE primary 17 | SIAE confirm inactive
CC1CCCN(C(=O)CCCNC(=O)c2ccc(Cl)cc2)C1 (stereo not given)	none
CC[C@H](C)[C@@H](CO)NC(=O)[C@H]1O[C@@H](n2ccc(=O)[nH]c2=O)[C@H](O)[C@@H]1O	SIAE primary 88 (no result: PAD4 FP inh, Apaf-1 inh, GSTO1 counter) | SIAE confirm 78
O=C(O)CSCC(=O)N1CCN(S(=O)(=O)c2ccccc2)CC1	SIAE primary 21 | SIAE confirm inactive
COc1ccc(CSC(=S)NNc2ccccc2)cc1	none (no result: PAD4 FP inh, Apaf-1 inh, GSTO1 counter)
Cc1[nH]n(-c2ccccc2)c(=O)c1CCO	none
COc1cccc(CNS(=O)(=O)c2c(C)[nH]c(C)c2C(=O)N2CCCC2)c1	none
CN(C)c1cccc(CNC(=O)c2csc([C@@H]3O[C@H](CO)[C@H](O)[C@H](O)[C@H]3O)n2)c1	SIAE primary 20 (no result: PAD4 FP inh, Apaf-1 inh, GSTO1 counter) | SIAE confirm inactive
Cc1ccc(C(=O)O)cc1NC(=O)CSc1nnc(-c2ccccc2F)n1C1CCCCC1	SIAE primary 19 (no result: GSTO1 counter) | SIAE confirm inactive
COc1ccc(C)cc1S(=O)(=O)N1CCCCCC1	none
Cc1cccc(NC(=O)COc2cccc3c2CCNC3=O)c1	none (no result: PAD4 FP inh, Apaf-1 inh, GSTO1 counter)
CC(C)c1ccc(NC(=S)Nc2cccc3ccccc23)cc1	Apaf-1 inh 84, SIAE primary 18 | SIAE confirm inactive
CCCNC(=O)C(Cc1ccc(F)cc1)NC(=O)c1ccc(C#N)cc1 (stereo not given)	SIAE primary 20 (no result: GSTO1 counter) | SIAE confirm inactive
Cc1c(O)ccc(/C(Cc2ccc3ccccc3n2)=N\O)c1O	SIAE primary 52 | SIAE confirm 42
CCCCC(=O)Nc1ccc(NC(=O)c2ccco2)cn1	none
Cc1ccc(CNC(=O)[C@H]2O[C@@H](n3ccc(N)nc3=O)[C@H](O)[C@@H]2O)o1	SIAE primary 25 (no result: PAD4 FP inh, Apaf-1 inh, GSTO1 counter) | SIAE confirm 19
COc1ccc(C(=O)Nc2ccc(N3CCOCC3)cc2)cc1S(=O)(=O)NC1CCCC1	SIAE primary 17 | SIAE confirm inactive
CCOC(=O)N1CCN(Cc2c(F)cccc2Cl)CC1	SIAE primary 18 | SIAE confirm inactive
COc1cc(C(=O)NC(C)c2ccc3ccccc3c2)cc(Cl)c1O (stereo not given)	none
Oc1ccc(NC(=S)N=Nc2c(O)[nH]c3ccccc23)cc1	SIAE primary 19 | SIAE confirm inactive
O=C1C2CC=CCC2C(=O)N1c1ccc(NCCc2ccccc2F)c([N+](=O)[O-])c1 (stereo not given)	SIAE primary 17 | SIAE confirm inactive
CCN1CC2([N+](=O)[O-])CC=C(OC)C([N+](=O)[O-])(C1)C2 (stereo not given)	none
CCOc1ccc(CSC(=N)N)cc1Cl	none
O=C(CNC(=O)C1CCCCC1)Nc1ccccc1Cl	SIAE primary 80 | SIAE confirm inactive
COc1cc(OC)c(OC)cc1/C=N/NC(=O)C[n+]1ccccc1	SIAE primary 49 | SIAE confirm inactive
COCCNc1nc(-c2ccc(OC)cc2)c(-c2ccc(OC)cc2)s1	SIAE primary 19 | SIAE confirm inactive
N#Cc1cc2c(nc1SCC(=O)O)CCCC2	none
O=S(=O)(Nc1ccc(N=Nc2ccc(O)c3ccccc23)cc1)c1ccccc1	SIAE primary 36 | SIAE confirm inactive
COc1ccc(C(=O)/C=C2\C(=O)Nc3ccc(Br)cc32)cc1	none (no result: PAD4 FP inh, Apaf-1 inh, GSTO1 counter)
O=C(Nc1ccc2ccccc2c1)c1cccc([N+](=O)[O-])c1	SIAE primary 29 | SIAE confirm inactive

Assay outcomes (PubChem)
